Converted amounts (≈) assume the structure as drawn.
How the values were obtained:
[1] = system: Mycobacterium tuberculosis; experiment: Antitubercular activity against Mycobacterium tuberculosis H37Rv assessed as inhibition of microbial growth incubated by measuring turbidity for 5 days by serial microdilution based colorimetric assay; format: functional; conditions: 120 h, dose 20 µM, time 5 day
Summary of the method: (§1)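 Strains grown in Middlebrook 7H9 with ADS (BSA, dextrose, NaCl) and 1% glycerol. Compounds from 40 mM DMSO stocks were two-fold serially diluted in plate broth. Inoculum was a 1/25 dilution of a mid-log culture at McFarland 1.0, about 10⁶ CFU/well. Plates sealed and held 5 days at 37 °C. MIC is the lowest concentration with no visible turbidity. Rifampicin was the control drug.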

[2] = system: Mycobacterium tuberculosis; experiment: Antimycobacterial activity against Mycobacterium tuberculosis InhA-OE strain assessed as inhibition of microbial growth at 20 uM incubated for 5 days by serial microdilution based colorimetric assay; format: functional; conditions: 120 h, time 5 day
[3] = Selectivity index, ratio of CC50 for african green monkey Vero cells to MIC for Mycobacterium tuberculosis H37Rv; format: toxicity; conditions: read-out: Selectivity Index
[4] = Cytotoxicity against African green monkey Vero E6 cells assessed as reduction in cell viability incubated for 48 hrs by neutral red assay; format: cell-based; conditions: Chlorocebus aethiops
Summary of the method: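 Vero kidney […] were seeded at 25,000 cells/well and allowed 24 h before compound was added, then incubated 48 h. Viable cells were read by neutral red uptake. IC50 was taken from log plots of growth inhibition versus concentration. Doxorubicin was the positive control and DMSO the vehicle control.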

[5] = system: Mycobacterium tuberculosis; experiment: Antitubercular activity against Mycobacterium tuberculosis H37Rv under anerobic condition; format: functional
[6] = system: Mycobacterium tuberculosis; experiment: Antitubercular activity against Mycobacterium tuberculosis H37Rv under aerobic condition; format: functional
[7] = system: Mycobacterium tuberculosis; experiment: Antitubercular activity against Mycobacterium tuberculosis H37Rv; format: functional; summary of the method: as §1

Row | Compound | MIC [1] | also measured
1 | COC(=O)/C=C/N(/N=C/C=C(C)C)S(=O)(=O)c1ccc(C)cc1 | 5 µM | MIC [2]: 10 µM
2 | COC(=O)/C=C/N(/N=C/c1ccccc1OC)S(=O)(=O)c1ccc(C)cc1 | 1.25 µM | selectivity ratio [3]: 9.76; IC50 [4]: > 12.2 µM; MIC [2]: 5 µM
3 | COC(=O)/C=C\N(/N=C/C1=CC2CC(C1)C2(C)C)S(=O)(=O)c1ccc(C)cc1 (stereo not drawn) | > 20 µM | –
4 | C/C=C/C=C/C=N/N(/C=C\C(=O)OC)S(=O)(=O)c1ccc(C)cc1 | 20 µM | –
5 | Cc1cc(C)nc(NNC(=O)c2ccccn2)n1 | – | IC90 [5]: 2.02 mg/L (≈ 8.3 µM); IC90 [6]: 1.51 mg/L (≈ 6.21 µM); MIC [7]: 6.08 mg/L (≈ 25 µM)
6 | COC(=O)/C=C/N(/N=C/c1ccc([N+](=O)[O-])cc1)S(=O)(=O)c1ccc(C)cc1 | > 20 µM | –
7 | COC(=O)/C=C\N(/N=C/C1=CCCCC1)S(=O)(=O)c1ccc(C)cc1 | > 20 µM | –
8 | COC(=O)/C=C/N(/N=C/c1ccc(OC)c(OC)c1)S(=O)(=O)c1ccc(C)cc1 | > 20 µM | –
9 | COC(=O)/C=C/N(/N=C/c1ccc(-c2ccccc2)cc1)S(=O)(=O)c1ccc(C)cc1 | > 20 µM | –
10 | COC(=O)/C=C/N(/N=C/C1=CCCCC1)S(=O)(=O)c1ccc(C)cc1 | 10 µM | –
11 | COC(=O)/C=C/N(/N=C/c1ccccc1)S(=O)(=O)c1ccc(C)cc1 | 1.25 µM | selectivity ratio [3]: 10.6; IC50 [4]: > 13.3 µM; MIC [2]: 2.5 µM
12 | COC(=O)/C=C/N(/N=C/c1ccccc1C(F)(F)F)S(=O)(=O)c1ccc(C)cc1 | 20 µM | –
13 | C/C=C/C=C/C=N/N(/C=C/C(=O)OC)S(=O)(=O)c1ccc(C)cc1 | 5 µM | MIC [2]: 10 µM
14 | COC(=O)/C=C/N(/N=C/c1ccc[nH]1)S(=O)(=O)c1ccc(C)cc1 | > 20 µM | –
15 | COC(=O)/C=C\N(/N=C/c1ccc([N+](=O)[O-])cc1)S(=O)(=O)c1ccc(C)cc1 | > 20 µM | –
16 | COC(=O)/C=C/N(/N=C/C=C/c1ccc(OC)cc1)S(=O)(=O)c1ccc(C)cc1 | 10 µM | –
17 | COC(=O)/C=C\N(/N=C/c1ccccc1)S(=O)(=O)c1ccc(C)cc1 | 20 µM | –

Row | Compound | MIC [1] | also measured
18 | COC(=O)/C=C\N(/N=C/c1ccc(OC)c(OC)c1)S(=O)(=O)c1ccc(C)cc1 | > 20 µM | –
19 | O=C(N/N=C\c1ccco1)c1cc(C23CC4CC(CC(C4)C2)C3)c2ccccc2n1 | – | MIC [7]: 3.12 mg/L (≈ 7.81 µM)
20 | COC(=O)/C=C/N(/N=C/c1ccc2ccccc2c1)S(=O)(=O)c1ccc(C)cc1 | 1.25 µM | selectivity ratio [3]: 9.28; IC50 [4]: > 11.6 µM; MIC [2]: 2.5 µM
21 | COC(=O)/C=C\N(/N=C/C=C/c1ccc(OC)cc1)S(=O)(=O)c1ccc(C)cc1 | > 20 µM | –
22 | COC(=O)/C=C\N(/N=C/c1ccc2ccccc2c1)S(=O)(=O)c1ccc(C)cc1 | 20 µM | –
23 | COC(=O)/C=C\N(/N=C/c1ccc[nH]1)S(=O)(=O)c1ccc(C)cc1 | > 20 µM | –
24 | COC(=O)/C=C/N(/N=C/C1=CC2CC(C1)C2(C)C)S(=O)(=O)c1ccc(C)cc1 (stereo not drawn) | > 20 µM | –
25 | COC(=O)/C=C\N(/N=C/c1ccc(-c2ccccc2)cc1)S(=O)(=O)c1ccc(C)cc1 | > 20 µM | –
26 | COC(=O)/C=C\N(/N=C/c1ccccc1C(F)(F)F)S(=O)(=O)c1ccc(C)cc1 | > 20 µM | –
27 | COC(=O)/C=C\N(/N=C/c1ccc(Br)cc1)S(=O)(=O)c1ccc(C)cc1 | > 20 µM | –
28 | COC(=O)/C=C/N(/N=C/c1ccc(Br)cc1)S(=O)(=O)c1ccc(C)cc1 | > 20 µM | –
29 | COC(=O)/C=C\N(/N=C/c1ccco1)S(=O)(=O)c1ccc(C)cc1 | 20 µM | –
30 | COC(=O)/C=C/N(/N=C/c1ccco1)S(=O)(=O)c1ccc(C)cc1 | 5 µM | MIC [2]: 10 µM
31 | COC(=O)/C=C\N(/N=C/c1ccccc1OC)S(=O)(=O)c1ccc(C)cc1 | > 20 µM | –
32 | NNC(=O)c1ccncc1 [ISONIAZID] | 0.36 µM | MIC [2]: > 7.3 µM
33 | CO[C@H]1/C=C/O[C@@]2(C)Oc3c(C)c(O)c4c(O)c(c(/C=N/N5CCN(C)CC5)c(O)c4c3C2=O)NC(=O)/C(C)=C\C=C\[C@H](C)[C@H](O)[C@@H](C)[C@@H](O)[C@@H](C)[C@H](OC(C)=O)[C@@H]1C [RIFAMPIN] | 0.3 µM | –

Reference: ChEMBL document CHEMBL4706578, “New one-pot synthesis of anti-tuberculosis compounds inspired on isoniazid” (Eur J Med Chem, 2020)
